Tests used:
HIV-1ADA = assay: EC50 assay in MDM, HIV-1 RT activity; type: cell-based; conditions: Human immunodeficiency virus 1, 240 h
How it was run: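 Human monocytes differentiated to macrophages with MCSF (1000 U/mL) for 7 days, then seeded at 0.15 × 10^6 cells/well and kept at 37 °C, 5% CO2. Cells were pretreated 2 h with test compound (0.1–1000 nM) and challenged with HIV-1ADA at MOI 0.1 for 4 h. After a PBS wash they were re-fed drug-containing medium at the same concentrations. Supernatant RT activity was read 10 days post-challenge.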

HIV-1NL4–3-eGFP = assay: EC50 assay in CEM-CD4+ T-cells, HIV-1 RT activity; type: cell-based; conditions: Human immunodeficiency virus 1, T-cell, 240 h
HIV-1 = conditions: no reference given; cited from earlier work

Cc1cc(/C=C/C#N)cc(C)c1Nc1ccnc(Nc2ccc(C#N)cc2)n1 [RPV, rilpivirine]
EC50 (HIV-1ADA): 1.9 nM | EC50 (HIV-1NL4–3-eGFP): 0.8 nM | protein-adjusted 90% inhibitory concentration (PA-IC90) (HIV-1): 0.012 µg/mL

Source: article PMC6875695 (Journal of controlled release : official journal of the …, 2019)
